Measurements reported in ChEMBL document CHEMBL3286101, “Probing of primed and unprimed sites of calpains: Design, synthesis and evaluation of epoxysuccinyl-peptide derivatives as selective inhibitors” (Eur J Med Chem, 2014).
Peptide text beside a SMILES is read from it. * marks the point of attachment. X4 = CC(C)C[C@H](NC(=O)[C@@H]1O[C@H]1C(=O)*)C(=O)N[C@@H](Cc1c[nH]c2ccccc12)C(=O)N[C@H](C(N)=O)[C@@H](C)O; X5 = CC(C)C[C@H](NC(=O)[C@H]1O[C@@H]1C(=O)*)C(=O)N[C@@H](Cc1c[nH]c2ccccc12)C(=O)N[C@H](C(N)=O)[C@@H](C)O; X3 = C[C@@H](O)[C@H](NC(=O)[C@@H]1CCCN1C(=O)[C@@H](NC(=O)[C@H]1O[C@@H]1C(=O)*)[C@@H](C)O)C(N)=O; X9 = C[C@@H](O)[C@H](NC(=O)[C@@H]1CCCN1C(=O)[C@@H](NC(=O)[C@@H]1O[C@H]1C(=O)*)[C@@H](C)O)C(N)=O; X10 = CC(C)C[C@H](NC(=O)[C@@H]1O[C@H]1C(=O)*)C(=O)N[C@@H](CO)C(=O)N[C@H](C(N)=O)[C@@H](C)O; X1 = CC(C)C[C@H](NC(=O)[C@H]1O[C@@H]1C(=O)*)C(=O)N1CCC[C@H]1C(=O)N[C@H](C(N)=O)[C@@H](C)O; X2 = CC(C)C[C@H](NC(=O)[C@@H]1O[C@H]1C(=O)*)C(=O)N1CCC[C@H]1C(=O)N[C@H](C(N)=O)[C@@H](C)O; X6 = CC(C)C[C@H](NC(=O)[C@H]1O[C@@H]1C(=O)*)C(=O)N[C@@H](CO)C(=O)N[C@H](C(N)=O)[C@@H](C)O; X7 = CC(C)[C@H](NC(=O)[C@@H]1O[C@H]1C(=O)*)C(=O)N1CCC[C@H]1C(=O)N[C@H](C(N)=O)[C@@H](C)O; X8 = CC(C)[C@H](NC(=O)[C@H]1O[C@@H]1C(=O)*)C(=O)N1CCC[C@H]1C(=O)N[C@H](C(N)=O)[C@@H](C)O

Tests used:
[1] = biological target: T1, Calpain-1 catalytic subunit (Homo sapiens, UniProt P07384); test: Inhibition of calpain-1 (unknown origin) using Suc-LY-AMC as substrate by fluorescence assay
T1 sequence (P07384 whole entry): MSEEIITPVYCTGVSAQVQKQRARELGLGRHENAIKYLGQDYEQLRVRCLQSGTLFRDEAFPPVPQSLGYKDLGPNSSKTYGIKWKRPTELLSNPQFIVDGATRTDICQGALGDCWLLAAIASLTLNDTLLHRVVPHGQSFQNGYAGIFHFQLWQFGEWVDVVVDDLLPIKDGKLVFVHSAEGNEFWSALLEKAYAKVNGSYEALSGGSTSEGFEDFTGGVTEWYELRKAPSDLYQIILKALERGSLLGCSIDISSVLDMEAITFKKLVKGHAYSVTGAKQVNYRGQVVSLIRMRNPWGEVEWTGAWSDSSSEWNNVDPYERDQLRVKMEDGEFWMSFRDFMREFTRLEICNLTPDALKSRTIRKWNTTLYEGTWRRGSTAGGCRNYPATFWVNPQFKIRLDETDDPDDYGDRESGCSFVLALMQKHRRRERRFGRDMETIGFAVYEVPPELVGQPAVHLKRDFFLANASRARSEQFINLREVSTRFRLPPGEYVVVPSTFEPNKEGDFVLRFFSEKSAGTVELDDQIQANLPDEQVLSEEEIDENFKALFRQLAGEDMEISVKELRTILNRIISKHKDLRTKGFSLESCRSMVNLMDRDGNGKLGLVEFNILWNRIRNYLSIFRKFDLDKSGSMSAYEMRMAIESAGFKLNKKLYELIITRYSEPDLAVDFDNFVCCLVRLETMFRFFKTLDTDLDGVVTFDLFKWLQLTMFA
Method in brief: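 Human erythrocyte calpain 1 at 0.5 μM starts the reaction, added to 100 µM Suc-LY-AMC, 3 mM Ca2+ and inhibitor at various concentrations in 50 µL calpain buffer (10 mM HEPES, 150 mM NaCl, 1 mM EDTA, pH 7.5). Fluorescence is followed at 380/460 nm. Triplicate experiments; mean ± S.D.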

[2] = Inhibition of rat calpain-2 large subnit/truncated small subunit expressed in Escherichia coli using Suc-LY-AMC as substrate by fluorescence assay
Method in brief: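 Rat calpain 2 is made from its 80-kDa large subunit and 21-kDa truncated small subunit, expressed in E. coli, purified on HisTrap and dialyzed into calpain buffer (10 mM HEPES, 150 mM NaCl, 1 mM EDTA, pH 7.5). The reaction starts when 0.2 μM enzyme is added to 100 µM Suc-LY-AMC, 3 mM Ca2+ and inhibitor at various concentrations. Fluorescence is read at 380/460 nm. Triplicates; mean ± S.D.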

Cathepsin B = Cathepsin B (Homo sapiens, UniProt P07858); test: Inhibition of cathepsin B (unknown origin) using substrate-3 as substrate by fluorescence assay
Method in brief: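 Human liver cathepsin B is activated in 0.25 mM MES containing 10 mM DTE. The reaction starts when it is added at 0.7 nM to 100 μM Z-Arg-AMC with inhibitor at various concentrations in 0.25 mM MES, pH 5.0. Fluorescence is followed at 380/460 nm. Triplicates; mean ± S.D.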

[3] = Retention time of the compound by RP-HPLC analysis; assay type: physicochemical
Method in brief: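 Analytical RP-HPLC on a C18 column (150 × 4.6 mm, 5 μm, 100 Å). Eluent A is 0.1% TFA in water and eluent B is 0.1% TFA in acetonitrile–water 80:20. Gradient runs 0% B for 2 min, then to 90% B at 22 min, at 1 mL/min and ambient temperature. Detection at 220 nm.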

[4] = Selectivity ratio of Ki for cathepsin B (unknown origin) to Ki for rat calpain-2

| Structure (SMILES) | Ki [1] | Ki (Cathepsin B) | Retention_time [3] | Ratio Ki [4] | Retention time [3] | Ki [2] |
| --- | --- | --- | --- | --- | --- | --- |
| CC(C)C[C@H](NC(=O)[C@H]1O[C@@H]1C(=O)N[C@@H](CO)C(=O)N[C@@H](CCC(N)=O)C(=O)N1CCC[C@H]1C(=O)N1CCC[C@H]1C(=O)N[C@@H](CO)C(N)=O)C(=O)N1CCC[C@H]1C(=O)N[C@H](C(N)=O)[C@@H](C)O (X1-SQPPS-NH2) | > 100 µM | > 100 µM | 10.8 min | – | – | > 100 µM |
| CC(C)C[C@H](NC(=O)[C@H]1O[C@@H]1C(=O)N[C@@H](CO)C(=O)N[C@@H](CO)C(=O)N1CCC[C@H]1C(=O)N1CCC[C@H]1C(=O)N[C@@H](CO)C(N)=O)C(=O)N1CCC[C@H]1C(=O)N[C@H](C(N)=O)[C@@H](C)O (X1-SSPPS-NH2) | > 100 µM | > 100 µM | 12 min | – | – | > 100 µM |
| CC(C)C[C@H](NC(=O)[C@@H]1O[C@H]1C(=O)N[C@@H](CO)C(=O)N[C@@H](CCC(N)=O)C(=O)N1CCC[C@H]1C(=O)N1CCC[C@H]1C(=O)N[C@@H](CO)C(N)=O)C(=O)N1CCC[C@H]1C(=O)N[C@H](C(N)=O)[C@@H](C)O (X2-SQPPS-NH2) | > 100 µM | > 100 µM | 10.7 min | – | – | > 100 µM |
| CC(C)C[C@H](NC(=O)[C@@H]1O[C@H]1C(=O)N[C@@H](CO)C(=O)N[C@@H](CO)C(=O)N1CCC[C@H]1C(=O)N1CCC[C@H]1C(=O)N[C@@H](CO)C(N)=O)C(=O)N1CCC[C@H]1C(=O)N[C@H](C(N)=O)[C@@H](C)O (X2-SSPPS-NH2) | > 100 µM | > 100 µM | 11.9 min | – | – | > 100 µM |
| C[C@@H](O)[C@H](NC(=O)[C@@H]1CCCN1C(=O)[C@@H](NC(=O)[C@H]1O[C@@H]1C(=O)N[C@@H](CO)C(=O)N1CCC[C@H]1C(=O)N1CCC[C@H]1C(=O)N1CCC[C@H]1C(=O)N[C@@H](CO)C(N)=O)[C@@H](C)O)C(N)=O (X3-SPPPS-NH2) | > 100 µM | > 100 µM | 9.7 min | – | – | > 100 µM |
| CC(C)C[C@H](NC(=O)[C@@H]1O[C@H]1C(=O)N[C@@H](CO)C(=O)N1CCC[C@H]1C(=O)N1CCC[C@H]1C(=O)N1CCC[C@H]1C(=O)N[C@@H](CO)C(N)=O)C(=O)N[C@@H](Cc1c[nH]c2ccccc12)C(=O)N[C@H](C(N)=O)[C@@H](C)O (X4-SPPPS-NH2) | 3.7 µM | 4.45 µM | 13.2 min | – | – | 21.4 µM |
| CC(C)C[C@H](NC(=O)[C@H]1O[C@@H]1C(=O)N[C@@H](CO)C(=O)N1CCC[C@H]1C(=O)N1CCC[C@H]1C(=O)N1CCC[C@H]1C(=O)N[C@@H](CO)C(N)=O)C(=O)N[C@@H](Cc1c[nH]c2ccccc12)C(=O)N[C@H](C(N)=O)[C@@H](C)O (X5-SPPPS-NH2) | 17.1 µM | 5 µM | – | – | 12.5 min | 4.05 µM |
| CC(C)C[C@H](NC(=O)[C@H]1O[C@@H]1C(=O)N[C@@H](CO)C(=O)N1CCC[C@H]1C(=O)N1CCC[C@H]1C(=O)N1CCC[C@H]1C(=O)N[C@@H](CO)C(N)=O)C(=O)N[C@@H](CO)C(=O)N[C@H](C(N)=O)[C@@H](C)O (X6-SPPPS-NH2) | 21.9 µM | > 50 µM | 10.3 min | – | – | 14.3 µM |
| CC(C)[C@H](NC(=O)[C@@H]1O[C@H]1C(=O)N[C@@H](CO)C(=O)N1CCC[C@H]1C(=O)N1CCC[C@H]1C(=O)N1CCC[C@H]1C(=O)N[C@@H](CO)C(N)=O)C(=O)N1CCC[C@H]1C(=O)N[C@H](C(N)=O)[C@@H](C)O (X7-SPPPS-NH2) | > 50 µM | > 100 µM | 10.2 min | – | – | > 100 µM |
| CC(C)[C@H](NC(=O)[C@H]1O[C@@H]1C(=O)N[C@@H](CO)C(=O)N1CCC[C@H]1C(=O)N1CCC[C@H]1C(=O)N1CCC[C@H]1C(=O)N[C@@H](CO)C(N)=O)C(=O)N1CCC[C@H]1C(=O)N[C@H](C(N)=O)[C@@H](C)O (X8-SPPPS-NH2) | > 50 µM | > 100 µM | 10.7 min | – | – | 29.2 µM |
| C[C@@H](O)[C@H](NC(=O)[C@@H]1CCCN1C(=O)[C@@H](NC(=O)[C@@H]1O[C@H]1C(=O)N[C@@H](CO)C(=O)N1CCC[C@H]1C(=O)N1CCC[C@H]1C(=O)N1CCC[C@H]1C(=O)N[C@@H](CO)C(N)=O)[C@@H](C)O)C(N)=O (X9-SPPPS-NH2) | > 100 µM | – | 9.1 min | – | – | – |
| CC(C)C[C@H](NC(=O)[C@@H]1O[C@H]1C(=O)N[C@@H](CO)C(=O)N1CCC[C@H]1C(=O)N1CCC[C@H]1C(=O)N1CCC[C@H]1C(=O)N[C@@H](CO)C(N)=O)C(=O)N[C@@H](CO)C(=O)N[C@H](C(N)=O)[C@@H](C)O (X10-SPPPS-NH2) | 30.8 µM | – | 10.2 min | – | – | – |

Now from value to compound, other results behind:

| Ki [1] | Ki (Cathepsin B) | Retention_time [3] | Ratio Ki [4] | Retention time [3] | Structure (SMILES) | Ki [2] |
| --- | --- | --- | --- | --- | --- | --- |
| 23.7 µM | > 50 µM | 11.1 min | – | – | CC(C)C[C@H](NC(=O)[C@H]1O[C@@H]1C(=O)N[C@@H](CCCNC(=N)N)C(=O)N1CCC[C@H]1C(=O)N1CCC[C@H]1C(=O)N1CCC[C@H]1C(=O)N[C@@H](CO)C(N)=O)C(=O)N1CCC[C@H]1C(=O)N[C@H](C(N)=O)[C@@H](C)O (X1-RPPPS-NH2) | 17.9 µM |
| 12.5 µM | > 50 µM | 12.5 min | – | – | CC(C)C[C@H](NC(=O)[C@H]1O[C@@H]1C(=O)N[C@@H](CO)C(=O)N1CCC[C@H]1C(=O)N1CCC[C@H]1C(=O)N1CCC[C@H]1C(=O)N[C@@H](CO)C(N)=O)C(=O)N1CCC[C@H]1C(=O)N[C@H](C(N)=O)[C@@H](C)O (X1-SPPPS-NH2) | > 50 µM |
| 8.38 µM | 12.1 µM | 11 min | – | – | CC(C)C[C@H](NC(=O)[C@H]1O[C@@H]1C(=O)N[C@H](C(=O)N1CCC[C@H]1C(=O)N1CCC[C@H]1C(=O)N1CCC[C@H]1C(=O)N[C@@H](CO)C(N)=O)[C@@H](C)O)C(=O)N1CCC[C@H]1C(=O)N[C@H](C(N)=O)[C@@H](C)O (X1-TPPPS-NH2) | > 50 µM |
| 26.3 µM | > 100 µM | 11.1 min | – | – | CC(C)C[C@H](NC(=O)[C@@H]1O[C@H]1C(=O)N[C@@H](CCCNC(=N)N)C(=O)N1CCC[C@H]1C(=O)N1CCC[C@H]1C(=O)N1CCC[C@H]1C(=O)N[C@@H](CO)C(N)=O)C(=O)N1CCC[C@H]1C(=O)N[C@H](C(N)=O)[C@@H](C)O (X2-RPPPS-NH2) | > 50 µM |
| > 100 µM | > 50 µM | 10.9 min | – | – | CC(C)C[C@H](NC(=O)[C@@H]1O[C@H]1C(=O)N[C@@H](CO)C(=O)N1CCC[C@H]1C(=O)N1CCC[C@H]1C(=O)N1CCC[C@H]1C(=O)N[C@@H](CO)C(N)=O)C(=O)N1CCC[C@H]1C(=O)N[C@H](C(N)=O)[C@@H](C)O (X2-SPPPS-NH2) | > 50 µM |
| > 50 µM | > 50 µM | 12.3 min | 11.8 | – | CC(C)C[C@H](NC(=O)[C@@H]1O[C@H]1C(=O)N[C@H](C(=O)N1CCC[C@H]1C(=O)N1CCC[C@H]1C(=O)N1CCC[C@H]1C(=O)N[C@@H](CO)C(N)=O)[C@@H](C)O)C(=O)N1CCC[C@H]1C(=O)N[C@H](C(N)=O)[C@@H](C)O (X2-TPPPS-NH2) | 4.24 µM |
